ChEMBL document CHEMBL1250464, “The marine sponge metabolite mycothiazole: a novel prototype mitochondrial complex I inhibitor” (Bioorg Med Chem, 2010)
Calls of active or inactive are those of the source. No cut-off for these calls is given here.

Tests used:
T47D [1] = assay: Inhibition of hypoxia-induced HIF-1 activation in human T47D cells at 0.1 to 1000 nM by luciferase reporter gene assay; assay type: cell-based
In short: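 T47D cells (DMEM/F12, 10% FBS) carrying the pHRE3-TK-Luc HIF-1 luciferase reporter were exposed to hypoxia (1% O₂) for 16 h with compound at 0.1, 0.3, 1, 3, 10, 30, 100 and 1000 nM. Cycloheximide at 100 μM served as positive control. Data are from one representative triplicate experiment, mean ± SD.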

[2] = Neurotoxicity in Wistar rat cerebellar granule neurons assessed as cell death at 10 nM after 24 hrs using propidium iodide and Hoescht 33342 staining; assay type: toxicity, cell-based; conditions: neuron, 0.01 µM
In short: (§1)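 Primary cerebellar granule neurons from 6-7-day-old Wistar rat pups, cultured 6-10 days at 37 °C. Cells exposed to compound for 24 h, then stained 20 min with Hoechst 33342 (5 μg/mL) and propidium iodide (1 μg/mL) in pH 7.3 buffer. At least 100 cells scored per treatment. Scoring: PI+ = late apoptotic/necrotic; PI− with condensed or fragmented nuclei = apoptotic; PI− with swollen, fragmented nuclei = early necrotic.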

T47D [3] = assay: Cytotoxicity against human T47D cells assessed as inhibition of cell proliferation after 48 hrs by SRB assay relative to control; assay type: functional; parameters: scale not given: the % may be the effect or the level left
T47D [4] = assay: Inhibition of electron transport protein complex 1-mediated cellular respiration in digitonin-permeabilized human T47D cells at 10 nM presence of succinate; assay type: cell-based
In short: (§2)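 Clark-type oxygen electrode used to follow O2 consumption in T47D cells permeabilized with 10 μM digitonin. Substrates and inhibitors added one after another at set times. For complex I, respiration was started with malate/pyruvate, compound (10 nM) was added, then succinate was added to feed complex II.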

T47D [5] = assay: Inhibition of electron transport protein complex 2-mediated cellular respiration in digitonin-permeabilized human T47D cells at 10 to 30 nM presence of succinate; assay type: cell-based; in short: as §2
T47D [6] = assay: Inhibition of electron transport protein complex 3-mediated cellular respiration in digitonin-permeabilized human T47D cells at 10 to 30 nM presence of succinate; assay type: cell-based; in short: as §2
T47D [7] = assay: Reduction of hypoxia-induced GLUT1 mRNA expression in human T47D cells treated after 16 hrs of hypoxia by RT-PCR analysis; assay type: functional, cell-based
In short: (§3)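 T47D cells held at 1% O2 for 16 h with or without compound. Total RNA measured by real-time RT-PCR, normalized to 18S rRNA, and expressed relative to the normoxic control. Mean of two independent experiments.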

T47D [8] = assay: Reduction of hypoxia-induced secreted VEGF protein level in human T47D cells after 16 hrs by ELISA; assay type: functional, cell-based
In short: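 T47D cells exposed to 1% O2 or 10 μM 1,10-phenanthroline for 16 h with or without compound. Secreted VEGF in conditioned medium measured by ELISA and normalized to cellular protein (micro BCA). Mean with SD, N = 3. One-way ANOVA with Bonferroni post hoc test.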

T47D [9] = assay: Inhibition of tumor angiogenesis in human T47D cells in normoxic conditioned medium at 10 nM by HUVEC-based tube formation assay; assay type: functional, cell-based
In short: (§4)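 Conditioned media collected from T47D cells treated for 16 h, normoxic or hypoxic (1% O2), with or without compound (10 nM). Media applied to HUVECs for tube formation. Relative tube length and branching points counted in three random fields, mean with SD. One-way ANOVA with Bonferroni post hoc test.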

T47D [10] = assay: Inhibition of tumor angiogenesis in human T47D cells in conditioned medium at 10 nM treated after 16 hrs of hypoxia by HUVEC-based tube formation assay; assay type: functional, cell-based; in short: as §4
MDA-MB-231 = assay: Cytotoxicity against human MDA-MB-231 cells assessed as inhibition of cell proliferation after 48 hrs by SRB assay; assay type: functional, cell-based
[11] = Neurotoxicity in Wistar rat cerebellar granule neurons assessed as apoptotic cells at 0.01 uM after 24 hrs using propidium iodide and Hoescht 33342 staining; assay type: toxicity, cell-based; conditions: neuron; in short: as §1
T47D [12] = assay: Inhibition of electron transport protein complex 4-mediated cellular respiration in digitonin-permeabilized human T47D cells at 10 to 30 nM presence of succinate; assay type: cell-based
T47D [13] = assay: Inhibition of hypoxia-induced HIF-1alpha protein accumulation in human T47D cell nucleus at 10 to 100 nM treated after 4 hrs of hypoxia by Western blotting; assay type: functional, cell-based
In short: (§5)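 Nuclear extracts prepared from T47D cells held at 1% O2 for 4 h with or without compound. HIF-1α and HIF-1β protein levels determined by western blot.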

T47D [14] = assay: Inhibition of 1,10-phenanthroline-induced HIF-1 activation in human T47D cells at up to 10 uM by luciferase reporter gene assay; assay type: cell-based
In short: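 T47D cells carrying the pHRE3-TK-Luc HIF-1 luciferase reporter. HIF-1 induced chemically with 10 μM 1,10-phenanthroline. Compound tested at concentrations up to 10 μM.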

T47D [15] = assay: Reduction of hypoxia-induced VEGF mRNA expression in human T47D cells treated after 16 hrs of hypoxia by RT-PCR analysis; assay type: functional, cell-based; in short: as §3
T47D [16] = assay: Inhibition of hypoxia-induced HIF-1beta protein accumulation in human T47D cell nucleus at 10 to 100 nM treated after 4 hrs of hypoxia by Western blotting; assay type: functional, cell-based; in short: as §5
T47D [17] = assay: Inhibition of oxygen consumption in human T47D cells; assay type: functional, cell-based
In short: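 Oxygen consumption measured with a Clark-type electrode in non-permeabilized T47D cells. Rotenone served as the complex I reference. Data given as % inhibition versus untreated control, averaged over three independent experiments with SD.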

[18] = Neurotoxicity in Wistar rat cerebellar granule neurons assessed as attached dead cells at 0.1 uM after 24 hrs using propidium iodide and Hoescht 33342 staining; assay type: toxicity, cell-based; conditions: neuron; in short: as §1
T47D [19] = assay: Inhibition of electron transport protein complex 1-mediated cellular respiration in digitonin-permeabilized human T47D cells at 30 nM presence of succinate; assay type: cell-based
T47D [20] = assay: Reduction of hypoxia-induced GLUT1 mRNA expression in human T47D cells at 0.1 uM treated after 16 hrs of hypoxia by RT-PCR analysis; assay type: functional, cell-based
In short: (§6)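 T47D cells were held at 1% O₂ for 16 h with or without compound. Total RNA was isolated and target mRNA was quantified by real-time RT-PCR, normalized to 18S rRNA, and expressed relative to the normoxic control. Values are averages of two independent experiments.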

T47D [21] = assay: Reduction of hypoxia-induced VEGF mRNA expression in human T47D cells at 0.1 uM treated after 16 hrs of hypoxia by RT-PCR analysis; assay type: functional, cell-based; in short: as §6

## C=CC/C=C\Cc1csc(C(C)(C)[C@H](O)C/C=C\C(=C)CCNC(=O)OC)n1 [MYCOTHIAZOLE]
T47D [1]
  inhibition: Active
[2]
  Activity: Toxic
T47D [3]
  Activity: 55%
T47D [4]
  inhibition: Active
T47D [5]
  inhibition: inactive
T47D [6]
  inhibition: inactive
T47D [7]
  inhibition: Dose-dependent effect
T47D [8]
  Activity: Active
T47D [9]
  inhibition: inactive
T47D [10]
  inhibition: Active
MDA-MB-231
  Activity: Active
[11]
  Activity: 85%
T47D [12]
  inhibition: inactive
T47D [13]
  inhibition: Active
T47D [14]
  inhibition: inactive
T47D [15]
  inhibition: Dose-dependent effect
T47D [16]
  inhibition: inactive
T47D [17]
  inhibition: Dose-dependent effect

## C=C(C)[C@H]1Cc2c(ccc3c2O[C@@H]2COc4cc(OC)c(OC)cc4[C@@H]2C3=O)O1 [ROTENONE]
[2]
  Activity: Toxic
[18]
  Activity: 60%

## C=CC/C=C\Cc1csc(C(C)(C)[C@H](O)C/C=C/C(O)(CO)CCNC(=O)OC)n1 (stereo not given in full)
T47D [19]
  inhibition: Active
T47D [1]
  inhibition: inactive
T47D [20]
  inhibition: inactive
MDA-MB-231
  Activity: Active
T47D [21]
  inhibition: inactive

## C=CC/C=C\Cc1csc(C(C)(C)[C@@H](C/C=C\C(=C)CCNC(=O)OC)OC(C)=O)n1
T47D [1]
  inhibition: Active
T47D [3]
  Activity: 55%
T47D [7]
  inhibition: Dose-dependent effect
MDA-MB-231
  Activity: Active
T47D [15]
  inhibition: Dose-dependent effect
